# Screening data deposited in PubChem by several laboratories.
# Shown are actives, neighbours in structure and some others; about 4% of the full set was active somewhere.
# Granule exo inh: lytic granule exocytosis inhibition; TALL-104 LAMP-1 surface exposure, flow cytometry; cells stimulated with thapsigargin and PMA; 360,000 compounds, 0.66% hits; inhibition, % at 10 µM; AID 651702;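 active = inhibition above about 55%, limit read from the data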
# ABHD5-PLIN5 inh: ABHD5-PLIN5 protein interaction inhibition | Q00G26+Q8WTS1 | Split G. princeps luciferase complementation, luminescence, 4 h | inhibition, % at 4 µM | 360,000 compounds, 0.78% hits | AID 602281;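 active = inhibition above the mean inhibition across every tested compound plus 3 SD, cut at about 22% in these data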;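 also: 0% = DMSO only wells and the 100% control is not disclosed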
# Target sequence (Q00G26 whole entry, looked up): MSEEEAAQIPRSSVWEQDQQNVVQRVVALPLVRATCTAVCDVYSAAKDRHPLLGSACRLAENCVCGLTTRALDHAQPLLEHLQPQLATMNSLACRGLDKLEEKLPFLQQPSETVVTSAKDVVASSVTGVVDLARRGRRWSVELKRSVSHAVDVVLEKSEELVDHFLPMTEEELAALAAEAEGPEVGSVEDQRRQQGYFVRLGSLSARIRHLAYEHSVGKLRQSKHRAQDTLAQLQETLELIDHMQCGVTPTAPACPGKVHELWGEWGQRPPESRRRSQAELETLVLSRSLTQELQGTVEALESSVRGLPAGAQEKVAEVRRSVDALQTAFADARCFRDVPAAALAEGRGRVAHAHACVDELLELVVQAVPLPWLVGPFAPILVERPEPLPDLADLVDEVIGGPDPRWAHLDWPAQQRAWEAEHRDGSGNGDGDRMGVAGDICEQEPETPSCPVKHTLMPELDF
# Target sequence (Q8WTS1 whole entry, looked up): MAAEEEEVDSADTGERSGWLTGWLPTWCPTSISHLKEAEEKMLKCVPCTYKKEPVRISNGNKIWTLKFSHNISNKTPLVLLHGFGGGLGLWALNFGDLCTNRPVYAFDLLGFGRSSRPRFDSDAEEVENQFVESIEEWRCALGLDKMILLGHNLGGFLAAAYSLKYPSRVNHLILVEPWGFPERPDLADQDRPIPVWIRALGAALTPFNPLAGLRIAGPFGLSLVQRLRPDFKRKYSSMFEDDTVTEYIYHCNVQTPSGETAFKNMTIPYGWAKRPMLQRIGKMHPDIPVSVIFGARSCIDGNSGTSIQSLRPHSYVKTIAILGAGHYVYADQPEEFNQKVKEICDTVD
# CHOP UPR activ: apoptotic UPR (CHOP) activation; CHO-CHOP luciferase reporter, luminescence; percent of tunicamycin response over DMSO baseline; activation, % at 10 µM; 330,000 compounds, 0.34% hits;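 active = at 10 µM dose, activation of 40% or more, normalized to positive control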;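 also: 100% = tunicamycin at 10 µg/mL and 0% = DMSO alone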
#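 System: CHO CHOP reporter cells. Amount: 500 cells per well. Buffer or medium: F12 medium, 10% FBS. Compound dosing: one dose, 10 µM in 0.5% DMSO. Incubation: 6 h compound exposure at 37 °C after overnight seeding. Technique: Steady-Glo luciferase luminescence. Benchmarks: tunicamycin and DMSO controls.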
# Mdm2-MdmX inh: human Mdm2/MdmX binding inhibition | O15151+Q00987 | SaOS-2 split-luciferase Mdm2/MdmX complementation, luminescence | inhibition, % at 8 µM | 330,000 compounds, 3% hits;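 active = inhibition of at least 50% at 8 µM in the primary screen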
# XBP1 UPR activ: adaptive UPR (XBP1) activation; 330,000 compounds, 0.33% hits; CHO-XBP1 luciferase reporter, IRE1-XBP1 UPR activation, luminescence; percent of tunicamycin response, DMSO as zero; AID 463104; activation, % at 20 µM;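 active = versus positive control, 20 µM dose yields 30% or more activation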;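 also: 100% = tunicamycin at 10 µg/mL and 0% = DMSO only wells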
#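 Material: IRE1-XBP1 luciferase reporter CHO line / Quantity: one thousand reporter cells per well / Buffer or medium: F12 with 10% serum / Compound: 20 µM single concentration, DMSO 1% / Times: 6 h treatment, 37 °C / Detection: Steady-Glo luciferase glow luminescence, 10 min after reagent addition / Benchmarks: tunicamycin high, DMSO low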
# Mdm2-MdmX conf: confirmation of human Mdm2/MdmX interaction inhibitors | inhibition, % at 8 µM | shares compounds with Mdm2-MdmX inh | AID 489028 | 10,000 compounds, 55% hits | Mdm2-MdmX binding, luminescent assay; in the data active = inhibition above about 40%
# Full FLuc ctr: full-length luciferase inhibition in Mdm2/MdmX counter-screen | shares compounds with Mdm2-MdmX inh | SaOS-2 full-length luciferase counterscreen, luminescence | inhibition, % at 8 µM | 6,200 compounds, 77% hits | AID 504607;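 active = mean inhibition at 8 µM reaching about 37%, which flags the compound as non-specific, limit read from the data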;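 also: p53-null SaOS-2 cells with luciferase driven by a doxycycline-inducible promoter; compound on cells about two nights before reading with doxycycline added after day one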
# ABHD5 PLIN5 conf: ABHD5-PLIN5 interaction inhibition, confirmed | shares compounds with ABHD5-PLIN5 inh | AID 651612 | 2,200 compounds, 67% hits | inhibition, % at 4 µM | biochemical ABHD5-PLIN5 interaction, luminescence; in the data active = inhibition above about 23%;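 also: 0% = DMSO vehicle wells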
# HNF4 counter: counter-screen for ABHD5-PLIN5 inhibitors: HNF4 split-luciferase | shares compounds with ABHD5-PLIN5 inh | HNF4 dimerization, luminescence, biochemical | inhibition, % at 4 µM | 2,200 compounds, 77% hits | AID 651674;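 active = mean inhibition across replicate wells exceeding the computed hit threshold, cut at about 13% in these data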;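 also: light from luciferase halves that rejoin when HNF4 fusion proteins dimerize; 0% = DMSO only wells and the 100% control is not given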
# Granule exo CP1: lytic granule exocytosis inhibition. 1,500 compounds, 11% hits. inhibition, % at 10 µM. shares compounds with Granule exo inh. TALL-104 cells, LAMP-1 externalization, flow cytometry; stimulated with PMA plus thapsigargin; in the data active = inhibition above about 60%;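 also: 0% = stimulated vehicle wells and 100% = unstimulated wells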
# Starred values were filed as active, the others as inactive; · = no result given.
SMILES,Granule exo inh,ABHD5-PLIN5 inh,CHOP UPR activ,Mdm2-MdmX inh,XBP1 UPR activ,Mdm2-MdmX conf,Granule exo CP1,others
Cc1cccc2c1-c1sc(C(=O)NCCCN3CCCC(C)C3)cc1CO2 (configuration not stated),85*,14,1,67*,2,49*,-2,Full FLuc ctr=59*
Cc1ccc(-n2c(CCC(=O)O)ccc2-c2cccs2)cc1,3,18,4,-20,0,·,·,
Oc1ccccc1Nc1nc(NCc2ccccc2)c2ccccc2n1,68*,5,1,83*,7,33,66*,
CN(C)CCCNc1ncnc2oc(-c3ccccc3)c(-c3ccccc3)c12,59*,2,0,66*,4,39,4,Full FLuc ctr=64*
CN(C)CCn1c(=N)n(CC(O)c2ccc(Cl)c(Cl)c2)c2ccccc21 (configuration not stated),85*,23*,-2,71*,0,55*,-13,Full FLuc ctr=74*
c1ccc(OCCOCCN2CCN(C(c3ccccc3)c3ccccc3)CC2)cc1,59*,12,2,52*,2,15,8,
CN1CCN(C(=O)/C(=C/c2cn(C)c3ccccc23)NC(=O)c2ccccc2)CC1,-2,0,1,14,-3,·,·,
COC(=O)CCS(=O)(=O)c1nc(-c2ccccc2)cc(C(F)(F)F)n1,87*,51*,4,84*,-7,100*,20,Full FLuc ctr=51*;ABHD5 PLIN5 conf=85*;HNF4 counter=105*
COc1ccc(/C(N)=N/OC(=O)c2cccc([N+](=O)[O-])c2)cc1,0,4,7,-34,7,·,·,
CSCC[C@H](N)C(=O)N1CCC(C(=O)N[C@H](C)C(=O)NC(C)c2ccccc2)CC1 (some centres not stated),-1,0,-1,10,-3,·,·,
Cc1cc(C)n2c(Nc3ccc4c(c3)OCCO4)c(C3CC3)nc2n1,1,2,·,·,·,·,·,
Cc1cc(NC(=O)CSc2nc3cc(C(=O)NCCCOC(C)C)ccc3c(=O)n2Cc2ccco2)no1,-10,-2,1,-5,-2,·,·,
N#Cc1ccc(NC(=O)Nc2ccc(Oc3ccc(NC(=O)Nc4ccc(C#N)cc4)cc3)cc2)cc1,62*,-10,0,60*,-1,74*,81*,Full FLuc ctr=35
CCN(c1ccccc1)S(=O)(=O)c1ccc(C(=O)N(CCCN(C)C)c2nc3cc4c(cc3s2)OCO4)cc1,70*,15,1,65*,1,49*,3,Full FLuc ctr=48*
C[C@H](CO)N1C[C@H](C)[C@@H](CN(C)S(C)(=O)=O)Oc2ccc(NC(=O)Nc3ccccc3)cc2C1=O,3,6,2,11,-2,·,·,
CN(CC1COc2ccccc2O1)C(=O)Cn1cc(C(F)(F)F)ccc1=O (configuration not stated),-1,3,0,13,2,·,·,
O=C(CSc1nc2ccccc2c(=O)n1-c1ccccc1)NCc1ccc2c(c1)OCO2,-2,-5,-2,10,-3,·,·,
O=C(c1c[nH]c2ccccc12)C(O)C(c1ccccc1)N1CCOCC1 (configuration not stated),2,-1,2,2,-2,·,·,
O=C(CSc1nc2c(sc3ccccc32)c(=O)n1CCCN1CCCC1)NCc1ccccc1,67*,0,-1,54*,2,31,8,
COc1cc2c(cc1NC(=S)NC(=O)c1c(OC)cccc1OC)oc1ccccc12,-17,1,0,23,-2,·,·,
CCOC(=O)c1c(NC(=O)CSc2nc3c(c(=O)n(C)c(=O)n3C)n2C(C)C)sc(C)c1C,-5,6,-1,-5,0,·,·,
Clc1ccc2nc(N3CCNCC3)nc(-c3ccccc3)c2c1,86*,18,2,64*,23,21,59,
O=C1/C(=C/c2ccc([N+](=O)[O-])cc2)C=C(c2ccccc2)N1c1ccccc1,2,5,2,15,-2,·,·,
N#Cc1c(-c2ccc3c(c2)OCO3)cc[nH]c1=O,8,0,0,4,-1,·,·,
O=[N+]([O-])c1ccc(N2N=C(c3ccccc3)CC2c2ccccc2O)cc1 (configuration not stated),58*,-2,0,90*,13,36,28,Full FLuc ctr=104*
SMILES,Granule exo inh,ABHD5-PLIN5 inh,CHOP UPR activ,Mdm2-MdmX inh,XBP1 UPR activ,Mdm2-MdmX conf,Granule exo CP1,others
Cc1ccc2c(Cl)c(C(=O)N/N=C/c3cccn3C)sc2c1,-1,0,3,48,4,·,·,
C[C@H]1CN([C@@H](C)CO)S(=O)(=O)c2ccc(C#Cc3cccnc3)cc2O[C@@H]1CN(C)C(=O)Nc1ccc2c(c1)OCO2,-16,10,·,·,·,·,·,
Nc1nc2ccccc2nc1N1CCCC1,-5,-4,2,-14,1,·,·,
COCCCC1CCN(C(=O)C2CCC(=O)N(CCc3cccc(F)c3)C2)CC1 (configuration not stated),7,1,1,9,-5,·,·,
COc1ccc(OC)c(NC(=O)CCC(=O)N(Cc2ccc(OC)c(OC)c2)c2nccs2)c1,-3,3,0,-2,-5,·,·,
CC1CCN(CCCNC(=O)c2ccc3c(=O)n(Cc4ccc(Cl)cc4)c(=S)[nH]c3c2)CC1,71*,15,4,88*,0,38,11,Full FLuc ctr=76*
CCN(CC)CCNc1ncnc2c1sc1nc(N3CCCC3)c3c(c12)CC(C)(C)OC3,56*,11,1,59*,5,32,1,
O=Cc1ccc(Cl)c(Cl)c1,1,-4,-1,16,-3,·,·,
COc1cc(CNC(C)(C)CO)cc(Br)c1OCc1ccc(Cl)cc1Cl,79*,34*,0,55*,2,40*,28,Full FLuc ctr=102*;ABHD5 PLIN5 conf=20;HNF4 counter=4
O=C1C(=O)c2ccc(-c3ccccc3)cc2-c2ccccc21,74*,-49,-9,84*,-7,100*,0,Full FLuc ctr=52*
Nc1nc(-c2ccc(F)cc2)cc(C(F)(F)F)n1,4,-3,0,20,3,·,·,
O=C(NCCC1CCCCN1S(=O)(=O)c1ccc(F)cc1)C(=O)Nc1ccccc1F (configuration not stated),4,-8,-1,6,-4,·,·,
